Publication PMC11025564 (The journal of physical chemistry. B, 2018)

System: integrin αIIbβ3 TM complex
Type: binding, Human
Settings: ITC, 28 °C, same bicelles
In short: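 β3 TM peptide (10 μM in cell) titrated with αIIb TM peptide in 10 s injections until saturation. Medium: 43 mM DHPC, 17 mM POPC, 25 mM sodium phosphate, pH 7.4, with 9 mM free DHPC. Heats of dilution of both peptides were subtracted. ΔH° and mole-fraction K_XY were fitted with 1:1 stoichiometry fixed. Peptide amounts were set by UV absorbance.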

Substance: αIIb + β3: Human integrin αIIb(A958-P998) and β3(P685-F727) TM peptides incorporating β3(C687S), recombinantly produced; wild-type pair
- ΔG° (ΔG° = −RT ln KXY): -4.84 ± 0.01 kcal/mol
- TΔS° (ΔS° = (ΔH° − ΔG°)/T): -11.1 ± 0.1 kcal/mol
